{
  "source": "ChEMBL document CHEMBL3244396",
  "about": "“Synthesis and antileukemic activity of 5-substituted 2,3-dihydro-6,7-bis(hydroxymethyl)-1H-pyrrolizine diesters” (J Med Chem, 1977)",
  "key": {"L1210 [1]": {"test_system": "L1210", "assay": "Antileukemic activity against mouse L1210 cells allografted in female CDF1 mouse assessed as host mean survival time at 100 mg/kg, ip administered daily for 9 days as Klucel suspension starting 24 hrs after tumor inoculation relative to control", "format": "functional", "details": "route intraperitoneal", "how_it_was_run": "(§1)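 L1210 leukemia given as an ascitic fluid cell inoculum, ip, to mice of the strain and sex in each line. Test material was given ip for nine daily doses starting 24 h after inoculation, in a Klucel (hydroxypropylcellulose) suspension. Read-out is mean survival time as %T/C versus controls, with >125 taken as significant.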"}, "L1210 [2]": {"test_system": "L1210", "assay": "Antileukemic activity against mouse L1210 cells allografted in female CDF1 mouse assessed as change in body weight at 400 mg/kg, ip administered daily for 9 days as Klucel suspension starting 24 hrs after tumor inoculation", "format": "functional", "details": "route intraperitoneal", "how_it_was_run": "(§2)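 Ascitic fluid carrying L1210 cells was inoculated ip. Compound was given ip as a Klucel (hydroxypropylcellulose) suspension in nine daily doses, starting 24 h after inoculation. Body-weight difference (treated minus control) was recorded on day 5. Survival was scored as %T/C of mean survival time.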"}, "L1210 [3]": {"test_system": "L1210", "assay": "Antileukemic activity against mouse L1210 cells allografted in female CDF1 mouse assessed as change in body weight at 200 mg/kg, ip administered daily for 9 days as Klucel suspension starting 24 hrs after tumor inoculation", "format": "functional", "details": "route intraperitoneal", "how_it_was_run": "as §2"}, "Mus musculus [4]": {"test_system": "Mus musculus", "assay": "Toxicity in male CDF1 mouse allografted with mouse L1210 cells assessed as animal survival at 50 mg/kg, ip administered daily for 9 days as Klucel suspension starting 24 hrs after tumor inoculation measured on fifth day", "format": "organism-based", "set-up": "dose 50 mg/kg, route intraperitoneal", "details": "in vivo", "how_it_was_run": "(§3)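 L1210 leukemia passaged as ascitic fluid and inoculated ip. Test agent given ip as a Klucel (hydroxypropylcellulose) suspension, nine daily doses starting 24 h after tumor inoculation. Acute toxicity read as toxicity-day survivors per group (out of 6), recorded on day 5. Animal weight difference T − C was also recorded. Follows NCI screening protocols.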"}, "L1210 [5]": {"test_system": "L1210", "assay": "Antileukemic activity against mouse L1210 cells allografted in female CDF1 mouse assessed as change in body weight at 100 mg/kg, ip administered daily for 9 days as Klucel suspension starting 24 hrs after tumor inoculation", "format": "functional", "details": "route intraperitoneal", "how_it_was_run": "as §2"}, "[6]": {"assay": "Cytotoxicity against human 9KB cells treated as ethanol solution", "format": "functional", "details": "read-out: ED50 (the source's name)", "how_it_was_run": "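Compound applied as an ethanol solution; activity read out as ED50 under the general screening protocol.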"}, "L1210 [7]": {"test_system": "L1210", "assay": "Antileukemic activity against mouse L1210 cells allografted in male CDF1 mouse assessed as host mean survival time at 200 mg/kg, ip administered daily for 9 days as Klucel suspension starting 24 hrs after tumor inoculation relative to control", "format": "functional", "details": "route intraperitoneal", "how_it_was_run": "as §1"}, "L1210 [8]": {"test_system": "L1210", "assay": "Antileukemic activity against mouse L1210 cells allografted in male CDF1 mouse assessed as host mean survival time at 100 mg/kg, ip administered daily for 9 days as Klucel suspension starting 24 hrs after tumor inoculation relative to control", "format": "functional", "details": "route intraperitoneal", "how_it_was_run": "as §1"}, "Mus musculus [9]": {"test_system": "Mus musculus", "assay": "Toxicity in male CDF1 mouse allografted with mouse L1210 cells assessed as animal survival at 100 mg/kg, ip administered daily for 9 days as Klucel suspension starting 24 hrs after tumor inoculation measured on fifth day", "format": "organism-based", "set-up": "dose 100 mg/kg, route intraperitoneal", "details": "in vivo", "how_it_was_run": "as §3"}, "L1210 [10]": {"test_system": "L1210", "assay": "Antileukemic activity against mouse L1210 cells allografted in female CDF1 mouse assessed as change in body weight at 50 mg/kg, ip administered daily for 9 days as Klucel suspension starting 24 hrs after tumor inoculation", "format": "functional", "details": "route intraperitoneal", "how_it_was_run": "as §2"}, "Mus musculus [11]": {"test_system": "Mus musculus", "assay": "Toxicity in female CDF1 mouse allografted with mouse L1210 cells assessed as animal survival at 50 mg/kg, ip administered daily for 9 days as Klucel suspension starting 24 hrs after tumor inoculation measured on fifth day", "format": "organism-based", "set-up": "dose 50 mg/kg, route intraperitoneal", "details": "in vivo", "how_it_was_run": "as §3"}, "L1210 [12]": {"test_system": "L1210", "assay": "Antileukemic activity against mouse L1210 cells allografted in male CDF1 mouse assessed as host mean survival time at 50 mg/kg, ip administered daily for 9 days as Klucel suspension starting 24 hrs after tumor inoculation relative to control", "format": "functional", "details": "route intraperitoneal", "how_it_was_run": "as §1"}, "L1210 [13]": {"test_system": "L1210", "assay": "Antileukemic activity against mouse L1210 cells allografted in male CDF1 mouse assessed as change in body weight at 200 mg/kg, ip administered daily for 9 days as Klucel suspension starting 24 hrs after tumor inoculation", "format": "functional", "details": "route intraperitoneal", "how_it_was_run": "as §2"}, "Mus musculus [14]": {"test_system": "Mus musculus", "assay": "Toxicity in female CDF1 mouse allografted with mouse L1210 cells assessed as animal survival at 400 mg/kg, ip administered daily for 9 days as Klucel suspension starting 24 hrs after tumor inoculation measured on fifth day", "format": "organism-based", "set-up": "dose 400 mg/kg, route intraperitoneal", "details": "in vivo", "how_it_was_run": "as §3"}, "L1210 [15]": {"test_system": "L1210", "assay": "Antileukemic activity against mouse L1210 cells allografted in male CDF1 mouse assessed as change in body weight at 100 mg/kg, ip administered daily for 9 days as Klucel suspension starting 24 hrs after tumor inoculation", "format": "functional", "details": "route intraperitoneal", "how_it_was_run": "as §2"}, "L1210 [16]": {"test_system": "L1210", "assay": "Antileukemic activity against mouse L1210 cells allografted in male CDF1 mouse assessed as change in body weight at 50 mg/kg, ip administered daily for 9 days as Klucel suspension starting 24 hrs after tumor inoculation", "format": "functional", "details": "route intraperitoneal", "how_it_was_run": "as §2"}, "L1210 [17]": {"test_system": "L1210", "assay": "Antileukemic activity against mouse L1210 cells allografted in female CDF1 mouse assessed as host mean survival time at 200 mg/kg, ip administered daily for 9 days as Klucel suspension starting 24 hrs after tumor inoculation relative to control", "format": "functional", "details": "route intraperitoneal", "how_it_was_run": "as §1"}, "L1210 [18]": {"test_system": "L1210", "assay": "Antileukemic activity against mouse L1210 cells allografted in female CDF1 mouse assessed as host mean survival time at 50 mg/kg, ip administered daily for 9 days as Klucel suspension starting 24 hrs after tumor inoculation relative to control", "format": "functional", "details": "route intraperitoneal", "how_it_was_run": "as §1"}, "Mus musculus [19]": {"test_system": "Mus musculus", "assay": "Toxicity in male CDF1 mouse allografted with mouse L1210 cells assessed as animal survival at 200 mg/kg, ip administered daily for 9 days as Klucel suspension starting 24 hrs after tumor inoculation measured on fifth day", "format": "organism-based", "set-up": "dose 200 mg/kg, route intraperitoneal", "details": "in vivo", "how_it_was_run": "as §3"}},
  "data": [
    {"compound": "COc1ccc(-c2c(COC(C)=O)c(COC(C)=O)c3n2CCC3)cc1", "values": [
      {"measurement": "T/C", "setting": "L1210 [1]", "result": 65, "unit": "%"},
      {"measurement": "Activity", "setting": "L1210 [2]", "result": -0.1, "unit": "g"},
      {"measurement": "Activity", "setting": "L1210 [3]", "result": -2.5, "unit": "g"},
      {"measurement": "Activity", "setting": "Mus musculus [4]", "result": "Non-toxic"},
      {"measurement": "Activity", "setting": "L1210 [5]", "result": -2.5, "unit": "g"},
      {"measurement": "EC50", "setting": "[6]", "result": 2.5, "unit": "µg/mL"},
      {"measurement": "T/C", "setting": "L1210 [7]", "result": 130, "unit": "%"},
      {"measurement": "T/C", "setting": "L1210 [8]", "result": 78, "unit": "%"},
      {"measurement": "Activity", "setting": "Mus musculus [9]", "result": "Non-toxic"},
      {"measurement": "Activity", "setting": "L1210 [10]", "result": -1, "unit": "g"},
      {"measurement": "Activity", "setting": "Mus musculus [11]", "result": "Non-toxic"},
      {"measurement": "T/C", "setting": "L1210 [12]", "result": 113, "unit": "%"},
      {"measurement": "Activity", "setting": "L1210 [13]", "result": -5.2, "unit": "g"},
      {"measurement": "Activity", "setting": "Mus musculus [14]", "result": "Toxic"},
      {"measurement": "Activity", "setting": "L1210 [15]", "result": -7.2, "unit": "g"},
      {"measurement": "Activity", "setting": "L1210 [16]", "result": -2.9, "unit": "g"},
      {"measurement": "T/C", "setting": "L1210 [17]", "result": 65, "unit": "%"},
      {"measurement": "T/C", "setting": "L1210 [18]", "result": 77, "unit": "%"},
      {"measurement": "Activity", "setting": "Mus musculus [19]", "result": "Non-toxic"}
    ]}
  ]
}
